# Published values pooled from the literature.
# Compare with care: the assays were run in different laboratories.
# Observed: metabolic stability
SMILES,test system,setting,quantity,result
NC(=O)[C@@H]1CC(F)(F)CN1C(=O)c1ccc(N2CC(F)(F)C2)c(OCC2CC2)n1,"mouse, hepatocytes",,hepatocyte CLint,59 µL/min/10⁶ cells
Cc1ncc2n1-c1ccc(Cl)cc1C(c1ccccc1F)=NC2,"male CD-1 mouse, liver microsomes",1 µM,microsomal CLint,> 250 µL/min/mg
Cc1cc(C)nc(Nc2ncc(C(=O)NCCc3c(C)[nH]c4ccccc34)cn2)c1,"mouse, liver microsomes",1 µM,microsomal CLint,148 µL/min/mg
Cc1ccc(F)c2cc(C(=O)N[C@@H]3CCC[C@H](N4CC[C@H](N(C)S(C)(=O)=O)C4)C3)[nH]c12,"mouse, hepatocytes","0.5 µM, 1 h",scaled CLint,721 mL/min/kg
C[C@H]1COCCN1c1nc(NCc2cccnc2C(F)(F)F)c2cccnc2n1,"mouse, hepatocytes",,hepatocyte CLint,8.9 µL/min/10⁶ cells
Cc1nc2c(=O)n(C)c(=O)nc-2n(C)n1,"mouse, liver microsomes",,microsomal CLint,< 7.4 µL/min/mg
Cc1cc(Cl)c(Cl)cc1NC(=O)c1ccc(N2CCNCC2)c(C#N)c1,"CD-1 mouse, liver microsomes","1 µM, 1 h, pH 7.4",scaled CLint,29 mL/min/kg
Cc1nc([C@@](C)(CC2CC2)NC(=O)c2cc(OCC(F)(F)F)c(C3CC3)cn2)no1,"mouse, hepatocytes",,hepatocyte CLint,27 µL/min/10⁶ cells
